Source: ChEMBL document CHEMBL5230175, “The war on hTG2: warhead optimization in small molecule human tissue transglutaminase inhibitors” (RSC Med Chem, 2023)

Experiments:
[1] = biological target: T1, Protein-glutamine gamma-glutamyltransferase E (Homo sapiens) (UniProt Q08188); experiment: Reversible inhibition of activated human TG3 using peptidic FRET-quenched probe A101 as substrate by fluorescence based assay relative to control; conditions: concentration not given here
T1 sequence (whole entry): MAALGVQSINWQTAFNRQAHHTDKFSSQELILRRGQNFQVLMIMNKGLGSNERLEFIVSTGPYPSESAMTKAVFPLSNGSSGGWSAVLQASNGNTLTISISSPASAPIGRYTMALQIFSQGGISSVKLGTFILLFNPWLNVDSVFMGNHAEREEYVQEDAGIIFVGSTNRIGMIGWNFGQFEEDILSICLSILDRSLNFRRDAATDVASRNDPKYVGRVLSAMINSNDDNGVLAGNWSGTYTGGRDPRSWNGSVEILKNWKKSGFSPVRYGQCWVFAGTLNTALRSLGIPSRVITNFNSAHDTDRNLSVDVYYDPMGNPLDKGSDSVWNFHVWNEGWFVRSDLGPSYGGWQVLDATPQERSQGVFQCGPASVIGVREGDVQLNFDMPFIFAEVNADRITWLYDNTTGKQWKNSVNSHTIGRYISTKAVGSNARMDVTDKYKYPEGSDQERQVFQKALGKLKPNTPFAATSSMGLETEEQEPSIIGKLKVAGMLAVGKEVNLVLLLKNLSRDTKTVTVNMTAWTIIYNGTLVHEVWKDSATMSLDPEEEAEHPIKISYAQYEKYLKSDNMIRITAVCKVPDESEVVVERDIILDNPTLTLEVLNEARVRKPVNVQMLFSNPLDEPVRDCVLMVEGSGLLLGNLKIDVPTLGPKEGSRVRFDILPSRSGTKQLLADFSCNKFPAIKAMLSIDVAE

[2] = biological target: T2, Protein-glutamine gamma-glutamyltransferase 6 (Homo sapiens) (UniProt O95932); experiment: Irreversible inhibition of human TG6 using Cbz-Glu-(gamma-p-nitrophenylester)Gly (AL5) as substrate assessed as substrate hydrolysis by measuring observed binding constant incubated for 60 mins by colorimetric assay
T2 sequence (whole entry): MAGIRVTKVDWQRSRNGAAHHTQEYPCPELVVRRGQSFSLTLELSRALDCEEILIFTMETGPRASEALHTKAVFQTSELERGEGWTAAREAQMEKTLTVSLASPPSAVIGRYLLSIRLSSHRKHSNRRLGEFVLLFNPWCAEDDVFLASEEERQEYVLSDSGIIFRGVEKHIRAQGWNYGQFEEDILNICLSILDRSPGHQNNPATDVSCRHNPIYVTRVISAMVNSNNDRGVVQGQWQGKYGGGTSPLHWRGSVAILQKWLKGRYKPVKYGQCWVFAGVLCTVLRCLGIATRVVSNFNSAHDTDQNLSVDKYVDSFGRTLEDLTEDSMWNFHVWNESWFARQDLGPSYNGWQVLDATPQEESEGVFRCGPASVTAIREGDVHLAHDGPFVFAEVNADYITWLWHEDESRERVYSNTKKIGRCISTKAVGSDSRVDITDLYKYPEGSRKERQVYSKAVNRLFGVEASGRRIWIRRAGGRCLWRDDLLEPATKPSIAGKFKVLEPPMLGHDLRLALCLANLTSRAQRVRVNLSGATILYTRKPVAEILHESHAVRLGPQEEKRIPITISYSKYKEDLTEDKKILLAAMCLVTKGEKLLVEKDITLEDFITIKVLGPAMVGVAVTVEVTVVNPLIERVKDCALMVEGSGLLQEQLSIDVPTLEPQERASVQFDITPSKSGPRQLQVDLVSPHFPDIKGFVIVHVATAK

[3] = Ratio of Kinact/Ki for inhibition of human tissue transglutaminase assessed as substrate hydrolysis to corrected second order rate constant (K2 corrected) for GSH reactivity in aqueous buffer assessed as GSH adduct formation; format: physicochemical
[4] = biological target: T3, Protein-glutamine gamma-glutamyltransferase (Homo sapiens) (UniProt P21980); experiment: Irreversible inhibition of human recombinant tissue transglutaminase expressed in Escherichia coli using Cbz-Glu-(gamma-p-nitrophenylester)Gly (AL5) as substrate assessed as substrate hydrolysis by measuring Kinact/Ki ratio incubated for 20 mins by colorimetric analysis
T3 sequence (whole entry): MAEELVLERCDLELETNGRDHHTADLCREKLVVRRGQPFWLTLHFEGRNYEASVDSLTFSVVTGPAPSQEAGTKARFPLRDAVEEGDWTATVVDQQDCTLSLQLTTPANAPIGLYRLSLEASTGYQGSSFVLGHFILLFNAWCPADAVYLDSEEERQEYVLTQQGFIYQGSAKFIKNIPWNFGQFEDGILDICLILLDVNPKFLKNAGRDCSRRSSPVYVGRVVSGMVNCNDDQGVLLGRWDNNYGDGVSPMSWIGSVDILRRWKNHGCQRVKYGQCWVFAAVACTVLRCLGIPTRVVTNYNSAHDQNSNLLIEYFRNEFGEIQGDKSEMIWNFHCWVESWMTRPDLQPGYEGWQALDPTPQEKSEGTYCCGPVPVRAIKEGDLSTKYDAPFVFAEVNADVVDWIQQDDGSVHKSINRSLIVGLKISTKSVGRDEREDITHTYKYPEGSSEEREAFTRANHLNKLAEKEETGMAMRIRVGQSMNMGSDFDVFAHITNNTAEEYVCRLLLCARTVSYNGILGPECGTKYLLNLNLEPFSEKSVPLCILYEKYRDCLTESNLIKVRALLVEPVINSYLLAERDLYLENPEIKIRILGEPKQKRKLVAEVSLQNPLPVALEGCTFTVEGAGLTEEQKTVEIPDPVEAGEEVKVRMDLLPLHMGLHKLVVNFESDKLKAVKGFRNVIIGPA

[5] = biological target: T3, Protein-glutamine gamma-glutamyltransferase (Homo sapiens); experiment: Irreversible inhibition of human recombinant tissue transglutaminase expressed in Escherichia coli using Cbz-Glu-(gamma-p-nitrophenylester)Gly (AL5) as substrate assessed as substrate hydrolysis by measuring Kinact/Ki ratio by linear regression analysis
In short: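 For TG2/AL5 under Kitz–Wilson conditions (100 μM AL5, pH 6.9 MOPS, 25 °C, 405 nm), kinact/KI was taken from simple linear regression of kobs against corrected inhibitor concentration at the lowest inhibitor concentrations.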

[6] = biological target: T4, Protein-glutamine gamma-glutamyltransferase (Homo sapiens, UniProt P21980); experiment: Irreversible inhibition of human recombinant tissue transglutaminase expressed in Escherichia coli using Cbz-Glu-(gamma-p-nitrophenylester)Gly (AL5) as substrate assessed as substrate hydrolysis by measuring KI incubated for 20 mins by colorimetric analysis
T4 sequence (P21980 whole entry): T3 sequence (whole entry)

[7] = biological target: T3, Protein-glutamine gamma-glutamyltransferase (Homo sapiens); experiment: Inhibition of human recombinant tissue transglutaminase expressed in Escherichia coli using Cbz-Glu-(gamma-p-nitrophenylester)Gly (AL5) as substrate assessed as substrate hydrolysis by measuring Kinact incubated for 20 mins by colorimetric analysis

SMILES	inhibition [1]	K [2]	Ratio [3]	Ratio [4]	Ratio [5]	Ki [6]	Kinact [7]
C=CC(=O)NCC(=O)N1CCN(C(=O)C23CC4CC(CC(C4)C2)C3)CC1	59.1%	0.02 min⁻¹					
O=C(CCl)NCC(=O)N1CCN(C(=O)C23CC4CC(CC(C4)C2)C3)CC1	41.5%		5.437	8050 10^3/M/min	4540 10^3/M/min	150 nM	1.23 min⁻¹
